According to ChEMBL document CHEMBL1773057, “Design, synthesis and in vitro antimicrobial evaluation of novel Imidazo[1,2-a]pyridine and imidazo[2,1-b][1,3]benzothiazole motifs” (2011):
In brackets after ≈: the same amount, converted by molar mass.

Assays:
Format in all cases: functional
Candida parapsilosis = assay: Antimicrobial activity against Candida parapsilosis after 48 hrs by broth microdilution method; settings: Lodderomyces parapsilosis
How it was run: (§1)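 Fungi were grown on Sabouraud dextrose agar. Inocula were prepared in Sabouraud liquid medium at 37 °C for 12 h, then diluted in RPMI-1640 with L-glutamine, MOPS-buffered at pH 7. Compounds were made as 1000 µg/mL stocks in 50% DMSO/H₂O and tested as two-fold dilutions from 500 µg/mL. Sealed plates were incubated at 37 °C for 48 h in a humid chamber. MIC was the lowest concentration without visible turbidity.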

Staphylococcus aureus = assay: Antimicrobial activity against Staphylococcus aureus after 24 hrs by broth microdilution method
How it was run: (§2)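 Broth microdilution. Bacteria were grown on Mueller-Hinton agar and diluted in Mueller-Hinton broth. Compounds were made as 1000 µg/mL stocks in 50% DMSO/H₂O and added to wells as two-fold dilutions starting at 500 µg/mL, then inoculated. Sealed plates were incubated at 37 °C for 24 h in a humid chamber. MIC was the lowest concentration with no visible turbidity.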

Klebsiella aerogenes = assay: Antimicrobial activity against Enterobacter aerogenes after 24 hrs by broth microdilution method; how it was run: as §2
Priestia megaterium = assay: Antimicrobial activity against Bacillus megaterium after 24 hrs by broth microdilution method; how it was run: as §2
Pseudomonas aeruginosa = assay: Antimicrobial activity against Pseudomonas aeruginosa after 24 hrs by broth microdilution method; how it was run: as §2
Nannizzia gypsea = assay: Antimicrobial activity against Microsporum gypseum after 48 hrs by broth microdilution method; how it was run: as §1
Escherichia coli = assay: Antimicrobial activity against Escherichia coli after 24 hrs by broth microdilution method; how it was run: as §2
Enterococcus faecalis = assay: Antimicrobial activity against Enterococcus faecalis after 24 hrs by broth microdilution method; how it was run: as §2
Aspergillus flavus = assay: Antimicrobial activity against Aspergillus flavus after 48 hrs by broth microdilution method; how it was run: as §1
Candida albicans = assay: Antimicrobial activity against Candida albicans after 48 hrs by broth microdilution method; how it was run: as §1

Row | MIC (Candida parapsilosis) | MIC (Staphylococcus aureus) | MIC (Klebsiella aerogenes) | MIC (Priestia megaterium) | MIC (Pseudomonas aeruginosa) | MIC (Nannizzia gypsea) | MIC (Escherichia coli) | MIC (Enterococcus faecalis) | MIC (Aspergillus flavus) | MIC (Candida albicans) | SMILES
1 | 16.5 µg/mL (≈ 38.3 µM) | 10.1 µg/mL (≈ 23.5 µM) | 14.6 µg/mL (≈ 34 µM) | 22.1 µg/mL (≈ 51.5 µM) | 16.2 µg/mL (≈ 37.6 µM) | 10.5 µg/mL (≈ 24.5 µM) | 14.5 µg/mL (≈ 33.7 µM) | 9.17 µg/mL (≈ 21.3 µM) | 14.6 µg/mL (≈ 33.8 µM) | 14.6 µg/mL (≈ 34 µM) | Cc1ccc2[nH]cc(-c3nc4sc5cc(F)ccc5n4c3Nc3ccc(F)cc3)c2c1
2 | 1.15 µg/mL (≈ 1.94 µM) | 0.63 µg/mL (≈ 1.06 µM) | 0.81 µg/mL (≈ 1.36 µM) | 4.07 µg/mL (≈ 6.86 µM) | 1.34 µg/mL (≈ 2.26 µM) | 0.84 µg/mL (≈ 1.42 µM) | 1.15 µg/mL (≈ 1.94 µM) | 1.21 µg/mL (≈ 2.04 µM) | 0.72 µg/mL (≈ 1.21 µM) | 1.05 µg/mL (≈ 1.77 µM) | Fc1ccc(Nc2c(-c3cnc4ccc(Br)cc4c3)nc3ccc(-c4ncc(-c5ccc(F)cc5)[nH]4)cn23)cc1
3 | 14.4 µg/mL (≈ 32.6 µM) | 8.63 µg/mL (≈ 19.5 µM) | 9.57 µg/mL (≈ 21.6 µM) | 18.6 µg/mL (≈ 42.1 µM) | 9.66 µg/mL (≈ 21.8 µM) | 18.4 µg/mL (≈ 41.6 µM) | 10.4 µg/mL (≈ 23.5 µM) | 9.45 µg/mL (≈ 21.4 µM) | 13.4 µg/mL (≈ 30.2 µM) | 12.2 µg/mL (≈ 27.5 µM) | Cc1ccc2ncc(-c3nc4sc5cc(F)ccc5n4c3Nc3ccc(F)cc3)cc2c1
4 | 5.34 µg/mL (≈ 8.58 µM) | 1.45 µg/mL (≈ 2.33 µM) | 1.27 µg/mL (≈ 2.04 µM) | 3.11 µg/mL (≈ 5 µM) | 1.58 µg/mL (≈ 2.54 µM) | 8.27 µg/mL (≈ 13.3 µM) | 1.72 µg/mL (≈ 2.76 µM) | 2.13 µg/mL (≈ 3.42 µM) | 7.15 µg/mL (≈ 11.5 µM) | 6.4 µg/mL (≈ 10.3 µM) | O=[N+]([O-])c1ccc(-c2nnc(-c3ccc4nc(-c5cnc6ccc(Br)cc6c5)c(Nc5ccc(F)cc5)n4c3)o2)cc1
5 | 13.6 µg/mL (≈ 29.6 µM) | 12.4 µg/mL (≈ 27.1 µM) | 13.4 µg/mL (≈ 29.3 µM) | 19.1 µg/mL (≈ 41.8 µM) | 11.9 µg/mL (≈ 25.9 µM) | 17.5 µg/mL (≈ 38.2 µM) | 10.4 µg/mL (≈ 22.7 µM) | 11.2 µg/mL (≈ 24.4 µM) | 15.3 µg/mL (≈ 33.4 µM) | 11.2 µg/mL (≈ 24.4 µM) | COc1ccc2ncc(-c3nc4sc5cc(F)ccc5n4c3Nc3ccc(F)cc3)cc2c1
6 | 1.13 µg/mL (≈ 2.23 µM) | 0.43 µg/mL (≈ 0.848 µM) | 0.51 µg/mL (≈ 1.01 µM) | 1.12 µg/mL (≈ 2.21 µM) | 0.34 µg/mL (≈ 0.67 µM) | 1.24 µg/mL (≈ 2.44 µM) | 0.35 µg/mL (≈ 0.69 µM) | 0.51 µg/mL (≈ 1.01 µM) | 1.3 µg/mL (≈ 2.56 µM) | 1.21 µg/mL (≈ 2.38 µM) | Fc1ccc(Nc2c(-c3cnc4ccc(Br)cc4c3)nc3sc4cc(F)ccc4n23)cc1
7 | 16.6 µg/mL (≈ 37.2 µM) | 17.4 µg/mL (≈ 38.9 µM) | 17.8 µg/mL (≈ 40 µM) | 23.4 µg/mL (≈ 52.5 µM) | 18.5 µg/mL (≈ 41.5 µM) | 19.6 µg/mL (≈ 44 µM) | 19.7 µg/mL (≈ 44.1 µM) | 19.5 µg/mL (≈ 43.8 µM) | 15.5 µg/mL (≈ 34.8 µM) | 17.5 µg/mL (≈ 39.2 µM) | COc1ccc2[nH]cc(-c3nc4sc5cc(F)ccc5n4c3Nc3ccc(F)cc3)c2c1
8 | 5.71 µg/mL (≈ 9.35 µM) | 2.45 µg/mL (≈ 4.01 µM) | 3.13 µg/mL (≈ 5.13 µM) | 4.34 µg/mL (≈ 7.11 µM) | 2.45 µg/mL (≈ 4.01 µM) | 11.2 µg/mL (≈ 18.4 µM) | 3.32 µg/mL (≈ 5.44 µM) | 2.11 µg/mL (≈ 3.46 µM) | 8.31 µg/mL (≈ 13.6 µM) | 6.63 µg/mL (≈ 10.9 µM) | O=[N+]([O-])c1ccc(-c2nnc(-c3ccc4nc(-c5c[nH]c6ccc(Br)cc56)c(Nc5ccc(F)cc5)n4c3)o2)cc1
9 | 12.6 µg/mL (≈ 21.3 µM) | 1.95 µg/mL (≈ 3.31 µM) | 2.78 µg/mL (≈ 4.72 µM) | 5.14 µg/mL (≈ 8.72 µM) | 2.89 µg/mL (≈ 4.9 µM) | 11.5 µg/mL (≈ 19.5 µM) | 3.42 µg/mL (≈ 5.8 µM) | 2.26 µg/mL (≈ 3.83 µM) | 12.6 µg/mL (≈ 21.4 µM) | 13.1 µg/mL (≈ 22.3 µM) | Cc1ccc(-c2cnc(-c3ccc4nc(-c5cnc6ccc(Br)cc6c5)c(Nc5ccc(F)cc5)n4c3)[nH]2)cc1
10 | 10.4 µg/mL (≈ 18 µM) | 3.13 µg/mL (≈ 5.4 µM) | 4.42 µg/mL (≈ 7.63 µM) | 6.44 µg/mL (≈ 11.1 µM) | 5.64 µg/mL (≈ 9.73 µM) | 13.4 µg/mL (≈ 23.1 µM) | 6.72 µg/mL (≈ 11.6 µM) | 7.56 µg/mL (≈ 13 µM) | 6.55 µg/mL (≈ 11.3 µM) | 11.6 µg/mL (≈ 20.1 µM) | Cc1ccc(-c2nnc(-c3ccc4nc(-c5c[nH]c6ccc(Br)cc56)c(Nc5ccc(F)cc5)n4c3)o2)cc1
11 | 10.4 µg/mL (≈ 18.7 µM) | 1.12 µg/mL (≈ 2.02 µM) | 1.15 µg/mL (≈ 2.07 µM) | 1.43 µg/mL (≈ 2.57 µM) | 1.51 µg/mL (≈ 2.72 µM) | 9.14 µg/mL (≈ 16.5 µM) | 1.12 µg/mL (≈ 2.02 µM) | 1.36 µg/mL (≈ 2.45 µM) | 12.2 µg/mL (≈ 22 µM) | 11.3 µg/mL (≈ 20.4 µM) | Fc1ccc(Nc2c(-c3c[nH]c4ccc(Br)cc34)nc3ccc(-c4nc5ccc(F)cc5[nH]4)cn23)cc1
12 | 6.22 µg/mL (≈ 10.2 µM) | 2.52 µg/mL (≈ 4.14 µM) | 2.35 µg/mL (≈ 3.86 µM) | 4.24 µg/mL (≈ 6.97 µM) | 2.11 µg/mL (≈ 3.47 µM) | 7.44 µg/mL (≈ 12.2 µM) | 2.13 µg/mL (≈ 3.5 µM) | 3.17 µg/mL (≈ 5.21 µM) | 9.35 µg/mL (≈ 15.4 µM) | 8.72 µg/mL (≈ 14.3 µM) | O=[N+]([O-])c1ccc(-c2cnc(-c3ccc4nc(-c5c[nH]c6ccc(Br)cc56)c(Nc5ccc(F)cc5)n4c3)[nH]2)cc1
13 | 2.32 µg/mL (≈ 4.68 µM) | 0.18 µg/mL (≈ 0.363 µM) | 0.32 µg/mL (≈ 0.646 µM) | 1.69 µg/mL (≈ 3.41 µM) | 0.53 µg/mL (≈ 1.07 µM) | 3.15 µg/mL (≈ 6.36 µM) | 0.44 µg/mL (≈ 0.888 µM) | 0.87 µg/mL (≈ 1.76 µM) | 2.13 µg/mL (≈ 4.3 µM) | 2.23 µg/mL (≈ 4.5 µM) | Fc1ccc(Nc2c(-c3c[nH]c4ccc(Br)cc34)nc3sc4cc(F)ccc4n23)cc1
